Apaf-1 inh – inhibitors of human Apaf-1 apoptosome, primary screen, biochemical, DEVD-Rh110 fluorescence, uHTS | reconstituted apoptosome caspase-3 activity | inhibition, % at 20 µM | actives 0.71% (n = 330,000); active means inhibition of at least 40% at 20 µM;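 further: plate controls were DMSO wells for no effect and DEVD-CHO caspase inhibitor wells for full effect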
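System – cell-free apoptosome with Apaf-1, procaspase-3 and caspase-9 · Buffer or medium – pH 7.5 Hepes buffer with CHAPS, BSA, DTT · Also added – cytochrome c with DEVD-Rh110 · Times – 30 min compound preincubation, 50 min activation, room temperature · Technique – Rh110 fluorescence intensity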
Mdm2 MdmX PPI – inhibitors of human Mdm2-MdmX association, primary screen, cell-based, luminescence, split luciferase, SaOS-2, uHTS; Protein Mdm4 (Homo sapiens) + E3 ubiquitin-protein ligase Mdm2 (Homo sapiens), …; SaOS-2 split-luciferase Mdm2/MdmX complementation; inhibition, % at 8 µM; actives 3% (n = 330,000); AID 485346, 2010;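 active means inhibition of at least 50% at 8 µM in the primary screen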
UPR XBP1 act – activators of adaptive XBP1 UPR arm, primary screen, cell-based, CHO-XBP1 luciferase reporter, luminescence, uHTS | IRE1-XBP1 UPR activation; percent of tunicamycin response, DMSO as zero | activation, % at 20 µM | actives 0.33% (n = 330,000);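 active means versus positive control, 20 µM dose yields 30% or more activation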;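 further: 100% = tunicamycin at 10 µg/mL and 0% = DMSO only wells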
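Signal: luciferase luminescence; Assay system: CHO-XBP1 luciferase reporter cells; Amount: one thousand reporter cells per well; Dosing: 20 µM single concentration, DMSO 1%; Benchmarks: high control tunicamycin 10 µg/mL final, low control DMSO vehicle only; Schedule: 6 h compound exposure at 37 °C, 5% CO2; Evaluation: percent activation relative to tunicamycin reference.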
UBC13 polyUb – UBC13 polyubiquitin chain formation inhibitors, primary screen, biochemical, TR-FRET, uHTS; Ubiquitin-conjugating enzyme E2 N (Homo sapiens), P61088; inhibition, % at 20 µM; actives 0.47% (n = 330,000); in the data active means inhibition above about 45%, passing the limit was not always enough
Target sequence (P61088 whole entry, looked up): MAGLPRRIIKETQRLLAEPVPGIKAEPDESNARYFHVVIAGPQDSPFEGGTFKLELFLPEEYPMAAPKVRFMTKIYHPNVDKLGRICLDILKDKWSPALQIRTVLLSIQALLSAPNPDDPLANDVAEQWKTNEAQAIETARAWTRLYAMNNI
CHOP UPR activ – activators of apoptotic CHOP UPR arm, primary screen, cell-based, CHO-CHOP luciferase reporter, luminescence, uHTS; actives 0.34% (n = 330,000); UPR activation; percent of tunicamycin response over DMSO baseline; activation, % at 10 µM;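 active means at 10 µM dose, activation of 40% or more, normalized to positive control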;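 further: 100% = tunicamycin at 10 µg/mL and 0% = DMSO alone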
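Assay system: CHO cells with stable CHOP pathway luciferase reporter; Buffer or medium: F12 plus 10% serum; Times: 16-18 h cell attachment, then 6 h compound exposure, 37 °C; Signal: luciferase luminescence; Read-out basis: percent activation relative to tunicamycin control; Control set: tunicamycin high control, DMSO low control.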
Casp3 counter – CASP3 inhibitor validation, counterassay for project on UBE2N polyubiquitination blockers, biochemical, one dose; actives 4% (n = 1,400); Recombinant caspase-3, Caspase-Glo 3/7 luminescence, 60 min; AID 488856, 2010; inhibition, % at 20 µM; shares compounds with UBC13 polyUb;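 active means mean inhibition across replicates above about 26%, limit read from the data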;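 further: plate controls were DMSO with caspase-3 for no effect and DMSO wells lacking enzyme for full effect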
Target sequence (P42574 whole entry, looked up): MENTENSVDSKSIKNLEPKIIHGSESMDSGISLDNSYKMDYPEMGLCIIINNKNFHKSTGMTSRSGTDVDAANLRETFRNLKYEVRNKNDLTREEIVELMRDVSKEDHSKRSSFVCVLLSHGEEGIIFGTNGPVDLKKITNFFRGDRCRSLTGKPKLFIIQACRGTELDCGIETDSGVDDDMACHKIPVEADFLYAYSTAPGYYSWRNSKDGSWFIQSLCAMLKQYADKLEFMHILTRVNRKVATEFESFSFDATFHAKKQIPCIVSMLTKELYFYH
UBC13 confirm – UBC13 polyubiquitination inhibitors, single-point retest, confirmation, biochemical, TR-FRET, single concentration; shares compounds with UBC13 polyUb; inhibition, % at 10 µM; actives 68% (n = 1,400); in the data active means inhibition above about 45%
* marks the source's active call; other numbers are inactive results; . = not tested or not shown. This is a sample that favours compounds with a hit; in the whole collection about 4.1% have one here.

SMILES | Apaf-1 inh | Mdm2 MdmX PPI | UPR XBP1 act | UBC13 polyUb | CHOP UPR activ | Casp3 counter | UBC13 confirm
C[C@H](CO)N1C[C@H](C)[C@@H](CN(C)Cc2ccc(Cl)c(Cl)c2)Oc2c(NC(=O)C3CCOCC3)cccc2C1=O | 2 | 36 | 2 | 8 | 3 | . | .
CCN1CCN(C(=O)c2cc3c(s2)-c2c(C)cccc2OC3)CC1 | 1 | -34 | 4 | 80* | 3 | 54* | 76*
CCc1ccc(-c2cc(C)no2)cc1S(=O)(=O)N1CCC(C)CC1 | 18 | 24 | -3 | -6 | -1 | . | .
Cc1c(Cl)ccc2c(C(=O)NCCCn3nccc3C)cc(-c3ccccn3)nc12 | 16 | -5 | -3 | -2 | 0 | . | .
CC(C)(C)NCc1cc(Br)ccc1OCc1cccs1 | -16 | 25 | -1 | 66* | 2 | 1 | 18
COc1ccc(NC(=O)CSc2nnc(NC(=O)c3ccc(S(=O)(=O)N4CCOCC4)cc3)s2)cc1 | 4 | -5 | 1 | -21 | -1 | . | .
COC(=O)C1=C(CSc2nc3ccccc3s2)NC(=O)NC1c1ccc(F)cc1 (stereo unspecified) | 24 | 20 | 3 | -4 | -1 | . | .
CC1=NN(c2nc(-c3ccc(C)cc3)cs2)C(=O)C1N=Nc1cccc(O)c1 (stereo unspecified) | 13 | 36 | 3 | -60 | -1 | . | .
COc1cccc(CNC(=O)CSc2nnc3c(n2)[nH]c2ccc(C)cc23)c1 | 12 | 15 | 0 | -4 | 0 | . | .
O=C(CCCCCN1C(=O)c2cccc3cccc(c23)C1=O)NCc1cccnc1 | -6 | 6 | -1 | 76* | 0 | -3 | 58*
C/C(=N\NC(=O)CSCc1ccc([N+](=O)[O-])cc1)c1ccccc1O | 8 | 16 | -3 | 84* | 2 | -1 | 95*
O=C1CC(c2ccc(F)cc2)C(n2cncn2)C(O)=C1C1NCCc2ccccc21 (stereo unspecified) | -6 | -5 | 1 | 54* | 0 | -1 | 9
CCn1c(SCC(=O)Nc2cccc(OC)c2)nc2c(c1=O)SCC2 | 5 | 7 | 1 | 5 | 0 | . | .
COc1ccc(-c2c(-c3ccc(C#N)cc3)oc(=O)c3cc(OC)c(OC)cc23)cc1 | 11 | 23 | -1 | 45* | 3 | 0 | 24
Cc1ccn(CCC(=O)NC2CC(C)(C)Cc3c2cnn3-c2ccccc2C)n1 (stereo unspecified) | -9 | 0 | -1 | -5 | 1 | . | .
O=C(OCC(=O)N1CCc2ccccc2C1)c1c(F)cccc1Cl | -2 | -132 | -3 | 8 | 3 | . | .
CCC(C)[C@H](N)c1cn([C@@H](Cc2cc3ccccc3[nH]2)C(=O)N2CCNCC2)nn1 (stereo partly specified) | -11 | 10 | -2 | 94* | 16 | -5 | 81*
COc1ccc(C(=O)Nc2ccc3oc(-c4cccc(F)c4)nc3c2)cc1OC | -3 | 9 | -1 | 54* | 0 | 3 | 35
Cc1cc(F)ccc1S(=O)(=O)N(CC(=O)N1CCOCC1)CC(=O)N1CCOCC1 | -1 | 16 | -3 | 3 | 0 | . | .
Cc1ccc(C(C(=O)NCC2CCCO2)N(C(=O)c2snc(C(N)=O)c2N)c2ccc(F)cc2)o1 (stereo unspecified) | 13 | 8 | 1 | 46* | -1 | -5 | 39
NC(=O)CCn1c(C(=O)c2cc(Cl)c(N)c(Cl)c2)c2ccccc2[n+]1[O-] | 5 | 5 | -1 | 62* | 0 | 0 | 65*
CCC1(CC)Cc2ccccc2-c2[nH]c(=S)[nH]c(=O)c21 | 1 | -2 | 0 | 59* | 0 | 0 | 43

Screens deposited in PubChem by Sanford-Burnham Center for Chemical Genomics.
